According to ChEMBL document CHEMBL5244226, “Cyathane Diterpenes from Cultures of the Bird's Nest Fungus Cyathus hookeri and Their Neurotrophic and Anti-neuroinflammatory Activities” (J Nat Prod, 2019):
Active and inactive are the calls of the source. The rule behind the calls is not given here.

Legend:
PC-12 [1] = test: Neurotrophic activity in rat PC-12 cells assessed as induction of NGF-mediated neurite outgrowth at 10 uM measured after 48 hrs by microscopic analysis; assay type: functional, cell-based
Summary of the method: (§1)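 PC-12 cells (rat) grown in DMEM with 10% heat-inactivated horse serum and 5% FBS at 37 °C, 5% CO2. Plated 1 × 10^4/well on poly-L-lysine for 24 h, then 14 h in low-serum medium (2% HS, 1% FBS). Treated 48 h with compound (DMSO) plus NGF 20 ng/mL; NGF alone as positive control. Triplicate wells, 10 random phase-contrast fields per well, ≥100 cells per field. Neurite-bearing cells counted as percentage of total.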

BV-2 = test: Antineuroinflammatory activity in mouse BV-2 cells assessed as inhibition of LPS-induced NO production measured after 24 hrs by Griess reagent based assay; assay type: functional, cell-based; details: BV-2, 24 h
Summary of the method: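 BV-2 murine microglia in DMEM with 10% heat-inactivated FBS, seeded 2 × 10^4/well and grown 24 h at 37 °C. Then co-treated 24 h with LPS (E. coli 0111:B4, 1 μg/mL) plus test agent in DMSO. Controls were DMSO+LPS and quercetin. Supernatant nitrite by Griess reaction, A540, against a sodium nitrite standard curve. IC50 is the concentration halving NO output.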

PC-12 [2] = test: Neurotrophic activity in rat PC-12 cells assessed as induction of NGF-mediated neurite outgrowth by measuring neurite bearing cells at 5 uM measured after 48 hrs by microscopic analysis (reference value: 15.7 +/- 0.1%); assay type: functional; summary of the method: as §1
PC-12 [3] = test: Neurotrophic activity in rat PC-12 cells assessed as induction of NGF-mediated neurite outgrowth by measuring neurite bearing cells at 10 uM measured after 48 hrs by microscopic analysis (reference value: 15.7 +/- 0.1%); assay type: functional; summary of the method: as §1
PC-12 [4] = test: Cytotoxicity against rat PC-12 cells at 10 uM; assay type: toxicity, cell-based; details: pc-12, 10 µM

SMILES | Activity (PC-12 [1]) | IC50 (BV-2) [µM] | Activity (PC-12 [2]) [%] | Activity (PC-12 [3]) [%] | Activity (PC-12 [4])
CC(C)C1=C2[C@H]3C[C@H]4O[C@](O)([C@H](O)[C@@H]4CO)[C@]3(C)CC[C@@]2(C)CC1 | Active | > 50 |  |  | 
CC1=CC(=O)[C@]2(C)CC[C@@]3(C)CCC(C(C)C)=C3[C@H]2CC1 | Active | 27.8 |  |  | 
CC(C)C1=C2[C@H]3C[C@H]4O[C@](O)(C=C4COC(=O)C(C)O)[C@]3(C)CC[C@@]2(C)CC1 (some centres not stated) | Active | 27.3 | 28.1 | 32 | 
COC(OC)C1=C[C@H](O)[C@]2(C)CC[C@@]3(C)CCC(C(C)C)=C3[C@H]2C[C@H]1OC | Active | 36.8 |  |  | 
CC(C)[C@]12CC[C@]3(C)CC[C@@]4(C)C(=O)C=C(CO)[C@H](O)C[C@@H]4[C@@]31O2 | Active | > 50 |  |  | 
CO[C@H]1C[C@@H]2C3=C(C(C)C)CC[C@]3(C)CC[C@@]2(C)[C@@H](O)C=C1C=O |  | 6.9 |  |  | Toxic
CC1=C[C@H](O)[C@]2(C)CC[C@@]3(C)CCC(C(C)C)=C3[C@H]2CC1 | Active | 32.8 |  |  | 
CO[C@@H]1C(C=O)=CC[C@@H]2C3=C(C(C)C)CC[C@]3(C)CC[C@@]2(C)[C@H]1O |  | 9.1 |  |  | Toxic
CC(C)C1=C2[C@H]3CC=C(C=O)CC(=O)[C@]3(C)CC[C@@]2(C)CC1 | Active | 10.9 |  |  | 
CC(C)C1=C2[C@H]3C[C@H]4O[C@](O)([C@H](O)[C@@H]4C4O[C@@H](C)[C@@H](C)O4)[C@]3(C)CC[C@@]2(C)CC1 (some centres not stated) | Active | 15.5 |  |  | 
CC(C)C1=C2[C@H]3C[C@H]4O[C@](O)(C=C4C4O[C@@H](C)[C@@H](C)O4)[C@]3(C)CC[C@@]2(C)CC1 (some centres not stated) | Active | 12 |  |  | 
CO[C@H]1C(=O)[C@]2(C)CC[C@@]3(C)CCC(C(C)C)=C3[C@H]2CC=C1C=O | Active | 19.7 |  |  | 
CC(C)C1=C2[C@H]3C[C@H]4O[C@](O)(C=C4C(=O)O)[C@]3(C)CC[C@@]2(C)CC1 | Active | > 50 |  |  | 
CC(C)C1=C2[C@H]3C[C@H]4O[C@](O)([C@H](O)[C@H]4CO)[C@]3(C)CC[C@@]2(C)CC1 | Active | > 50 |  |  | 
CC(C)C1=C2[C@H]3C[C@@H](O)C(CO)=C[C@H](O)[C@]3(C)CC[C@@]2(C)CC1 | Active | 22.1 |  |  | 
